From ChEMBL document CHEMBL2086240, “Enhanced cellular uptake and in vitro antitumor activity of short-chain fatty acid acylated daunorubicin-GnRH-III bioconjugates” (Eur J Med Chem, 2012)

How the values were obtained:
[1] = Metabolic stability […] assessed as alpha-chymotrypsin-mediated compound degradation after 6 hrs by LC-MS analysis; format: ADME, cell-free; conditions: read-out: Drug degradation
Procedure, shortened: (§1)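 Digestion with α-chymotrypsin at an enzyme:substrate ratio of 1:50 (w/w) in 100 mM Tris-HCl/10 mM CaCl₂, pH 7.8, at 25°C. Aliquots taken at 5 min and 1, 2, 4, 6, 8 and 24 h, quenched with acetic acid, and analysed by LC-MS for intact conjugate and cleavage fragments.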

[2] = test system: Serum; experiment: Metabolic stability […] assessed as alpha-chymotrypsin-mediated compound degradation after 24 hrs by LC-MS analysis; format: ADME, cell-free; procedure, shortened: as §1
[3] = Drug metabolism in rat liver lysosomal homogenate after 2 hrs by LC-MS analysis; format: ADME, tissue-based; conditions: tissue homogenate
Procedure, shortened: (§2)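 Conjugate at 0.1 µg/µL in 0.2 M NaOAc pH 5.0, mixed 1:1 (w/w) with rat liver lysosomal homogenate (protein 17.4 µg/µL by BCA). Incubated at 37°C; aliquots taken at 5 min and 1, 2, 4, 6, 8 and 24 h. Fragments identified by ESI ion-trap LC-MS on a C18 column with a formic acid/acetonitrile gradient, positive mode, m/z 100–2500.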

[4] = test system: HT-29; experiment: Cellular uptake in human HT-29 cells after 6 hrs by flow cytometer; format: ADME, cell-based; conditions: ht-29, 6 h
Procedure, shortened: (§3)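 Cells plated at 1 x 10^5 per well, grown 24 h at 37°C, then exposed to conjugate in serum-free medium (0.16–100 µM) for 6 h at 37°C. Cells detached with trypsin/EDTA, resuspended in FCS-free medium and analysed by flow cytometry. Read-out is the percentage of daunorubicin-positive living cells. Duplicate samples at each concentration; each experiment repeated twice.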

[5] = test system: MCF7; experiment: Cellular uptake in human MCF7 cells after 6 hrs by flow cytometer; format: ADME, cell-based; conditions: mcf7, 6 h; procedure, shortened: as §3
[6] = test system: HT-29; experiment: Cytostatic activity against human HT-29 cells compound incubated for 6 hrs followed by compound wash out measured after 72 hrs by MTT assay; format: functional, cell-based
Procedure, shortened: (§4)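 Cells plated at 5×10^3 per well and grown 24 h. Exposed 6 h to compound in serum-free RPMI-1640 (2.6×10^-4–10^2 µM, six parallels per concentration), washed twice, then cultured 72 h in serum-containing medium. MTT added at 367 µg/mL final for 3.5 h; crystals dissolved in DMSO; OD540 minus OD620 read. Cytostasis% = [1−(OD_treated/OD_control)]×100; IC50 taken from a sigmoidal fit. Three independent experiments, averaged.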

[7] = test system: MCF7; experiment: Cytostatic activity against human MCF7 cells compound incubated for 6 hrs followed by compound wash out measured after 72 hrs by MTT assay; format: functional, cell-based; procedure, shortened: as §4
[8] = Chemical stability of the compound in serum-free DMEM cell culture media after 6 hrs by RP-HPLC analysis; format: physicochemical
Procedure, shortened: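 Conjugate dissolved in water (20% of final volume), then diluted with serum-free DMEM to a final 0.5 mg/mL. Incubated at 37°C for 6 h with hourly sampling. Monitored by analytical RP-HPLC on a C18 or CN column, gradient of 0.1% TFA water/MeCN, detection at 220 nm.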

[9] = Drug metabolism in rat liver lysosomal homogenate after 24 hrs by LC-MS analysis; format: ADME, tissue-based; conditions: tissue homogenate; procedure, shortened: as §2
[10] = test system: HT-29; experiment: Cellular uptake in human HT-29 cells at 20 uM after 6 hrs by flow cytometer; format: ADME, cell-based; conditions: ht-29, 6 h
Procedure, shortened: (§5)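 Cells were seeded at 1 x 10^5 per well and grown 24 h. MCF-7 were kept in DMEM and HT-29 in RPMI-1640, each with 10% FCS, at 37°C and 5% CO2. Cells were exposed to bioconjugate in serum-free medium (0.16–100 µM) for 6 h at 37°C, then detached with trypsin/EDTA. Flow cytometry gave % daunorubicin-positive living cells; duplicates, two independent experiments, mean ± SD.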

[11] = test system: HT-29; experiment: Cellular uptake in human HT-29 cells at 100 uM after 6 hrs by flow cytometer; format: ADME, cell-based; conditions: ht-29, 6 h; procedure, shortened: as §5
[12] = test system: MCF7; experiment: Cellular uptake in human MCF7 cells at 20 uM after 6 hrs by flow cytometer; format: ADME, cell-based; conditions: mcf7, 6 h; procedure, shortened: as §5
[13] = test system: MCF7; experiment: Cellular uptake in human MCF7 cells at 100 uM after 6 hrs by flow cytometer; format: ADME, cell-based; conditions: mcf7, 6 h; procedure, shortened: as §5
[14] = Metabolic stability in human serum assessed as alpha-chymotrypsin-mediated compound degradation after 4 hrs by LC-MS analysis; format: ADME, cell-free; conditions: Tris-HCl/CaCl2 buffer; in the assay text read “in Tris-HCl/CaCl2 buffer” for “in human serum”; read-out: Drug degradation; procedure, shortened: as §1
[15] = Metabolic stability in presence of alpha-chymotrypsin assessed as compound remaining after 6 hrs by LC-MS analysis
[16] = Metabolic stability […] assessed as alpha-chymotrypsin-mediated compound degradation after 8 hrs by LC-MS analysis; format: ADME, cell-free; conditions: read-out: Drug degradation; procedure, shortened: as §1
[17] = test system: MCF7; experiment: Cellular uptake in human MCF7 cells at 4 uM after 6 hrs by flow cytometer; format: ADME, cell-based; conditions: mcf7, 6 h; procedure, shortened: as §3
[18] = Octanol-water partition coefficient, log P of the compound by shake flask method; format: physicochemical
Procedure, shortened: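 Shake-flask octanol/water partitioning with RP-HPLC quantitation. P calculated as the ratio of octanol to water HPLC peak areas, then converted to logP.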

[19] = target: T1, Gonadotropin-releasing hormone receptor (Homo sapiens, UniProt P30968); experiment: Displacement of [125I][D-Trp6]GnRH1 from GnRH receptor expressed in human pituitary membrane by gamma counting; format: cell membranes
T1 sequence (P30968 whole entry): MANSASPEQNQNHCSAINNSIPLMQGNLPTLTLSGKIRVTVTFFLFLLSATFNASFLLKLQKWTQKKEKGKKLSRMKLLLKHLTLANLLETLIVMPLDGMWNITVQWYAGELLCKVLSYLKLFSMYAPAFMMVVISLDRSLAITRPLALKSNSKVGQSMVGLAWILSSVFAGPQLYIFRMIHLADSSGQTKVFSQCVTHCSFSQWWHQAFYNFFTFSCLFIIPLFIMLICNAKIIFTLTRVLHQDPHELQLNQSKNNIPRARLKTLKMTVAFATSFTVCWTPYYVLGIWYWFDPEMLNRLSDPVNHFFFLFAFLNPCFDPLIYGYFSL
Procedure, shortened: (§6)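 Membranes came from autopsy anterior pituitary or a surgical prostate cancer specimen, homogenized in 50 mM Tris-HCl pH 7.4 with protease inhibitors and ultracentrifuged. 50–160 µg protein was incubated with 60-80,000 cpm [125I][D-Trp6]GnRH-I and competitor (10^-12–10^-6 M). Bound ligand was pelleted through ice-cold 1.5% BSA buffer and gamma-counted. IC50 (50% inhibition of specific binding) came from curve fitting; mean ± SE of 2–3 experiments, duplicate or triplicate.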

[20] = target: T1, Gonadotropin-releasing hormone receptor; experiment: Displacement of [125I][D-Trp6]GnRH1 from GnRH receptor expressed in human prostate cancer membrane by gamma counting; format: cell membranes, Prostate gland; procedure, shortened: as §6

SMILES	metabolised at 6 h [1]	Stability [2]	Drug metabolism [3]	Drug uptake [4]	Drug uptake [5]	IC50 [6]	IC50 [7]	Stability [8]	Drug metabolism [9]	further results
COc1cccc2c1C(=O)c1c(O)c3c(c(O)c1C2=O)C[C@@](O)(/C(C)=N/OCC(=O)NCCCC[C@H](NC(=O)[C@H](Cc1c[nH]c2ccccc12)NC(=O)[C@H](CC(=O)O)NC(=O)[C@H](Cc1cnc[nH]1)NC(=O)[C@H](CCCCN)NC(=O)[C@H](Cc1c[nH]c2ccccc12)NC(=O)[C@H](Cc1cnc[nH]1)NC(=O)[C@@H]1CCC(=O)N1)C(=O)N1CCC[C@H]1C(=O)NCC(N)=O)C[C@@H]3O[C@H]1C[C@H](N)[C@H](O)[C@H](C)O1				Dose-dependent effect	Dose-dependent effect	8.1 µM	2.6 µM			
COc1cccc2c1C(=O)c1c(O)c3c(c(O)c1C2=O)C[C@@](O)(/C(C)=N/OCC(=O)NCCCC[C@H](NC(=O)[C@H](Cc1c[nH]c2ccccc12)NC(=O)[C@H](CC(=O)O)NC(=O)[C@H](Cc1cnc[nH]1)NC(=O)[C@H](CCCCNC(=O)C(C)C)NC(=O)[C@H](Cc1c[nH]c2ccccc12)NC(=O)[C@H](Cc1cnc[nH]1)NC(=O)[C@@H]1CCC(=O)N1)C(=O)N1CCC[C@H]1C(=O)NCC(N)=O)C[C@@H]3O[C@H]1C[C@H](N)[C@H](O)[C@H](C)O1	90%	Unstable	Active	Dose-dependent effect	Dose-dependent effect	2 µM	2.2 µM	Stable	Active	Drug uptake [10]: 96.9%; Drug uptake [11]: 99.9%; Drug uptake [12]: 93.3%; Drug uptake [13]: 99.7%; metabolised at 4 h [14]: 60%; remaining at 6 h [15]: 10%
COc1cccc2c1C(=O)c1c(O)c3c(c(O)c1C2=O)C[C@@](O)(/C(C)=N/OCC(=O)NCCCC[C@@H](NC(=O)[C@H](Cc1ccc(O)cc1)NC(=O)[C@H](CO)NC(=O)[C@H](Cc1c[nH]c2ccccc12)NC(=O)[C@H](Cc1cnc[nH]1)NC(=O)[C@@H]1CCC(=O)N1)C(=O)N[C@@H](CC(C)C)C(=O)N[C@@H](CCCNC(=N)N)C(=O)N1CCC[C@H]1C(=O)NCC(N)=O)C[C@@H]3O[C@H]1C[C@H](N)[C@H](O)[C@H](C)O1				Dose-dependent effect	Dose-dependent effect	20.2 µM	4.1 µM			IC50 [19]: 0.00162 µM; IC50 [20]: 0.0165 µM

Second part, led by results:

metabolised at 6 h [1]	Stability [2]	Drug metabolism [3]	Drug uptake [4]	Drug uptake [5]	IC50 [6]	IC50 [7]	Stability [8]	Drug metabolism [9]	SMILES	further results
50%	Unstable	Active	Dose-dependent effect	Dose-dependent effect	13.6 µM	1.6 µM	Stable	Active	C/C=C/C(=O)NCCCC[C@H](NC(=O)[C@H](Cc1c[nH]c2ccccc12)NC(=O)[C@H](Cc1cnc[nH]1)NC(=O)[C@@H]1CCC(=O)N1)C(=O)N[C@@H](Cc1cnc[nH]1)C(=O)N[C@@H](CC(=O)O)C(=O)N[C@@H](Cc1c[nH]c2ccccc12)C(=O)N[C@@H](CCCCNC(=O)CO/N=C(\C)[C@]1(O)Cc2c(O)c3c(c(O)c2[C@@H](O[C@H]2C[C@H](N)[C@H](O)[C@H](C)O2)C1)C(=O)c1c(OC)cccc1C3=O)C(=O)N1CCC[C@H]1C(=O)NCC(N)=O	
45%	Unstable	Active	Dose-dependent effect	Dose-dependent effect	17.2 µM	3.6 µM	Stable	Active	CCC(=O)NCCCC[C@H](NC(=O)[C@H](Cc1c[nH]c2ccccc12)NC(=O)[C@H](Cc1cnc[nH]1)NC(=O)[C@@H]1CCC(=O)N1)C(=O)N[C@@H](Cc1cnc[nH]1)C(=O)N[C@@H](CC(=O)O)C(=O)N[C@@H](Cc1c[nH]c2ccccc12)C(=O)N[C@@H](CCCCNC(=O)CO/N=C(\C)[C@]1(O)Cc2c(O)c3c(c(O)c2[C@@H](O[C@H]2C[C@H](N)[C@H](O)[C@H](C)O2)C1)C(=O)c1c(OC)cccc1C3=O)C(=O)N1CCC[C@H]1C(=O)NCC(N)=O	
34%	Unstable	Active	Dose-dependent effect	Dose-dependent effect	16.4 µM	2.5 µM	Stable	Active	COc1cccc2c1C(=O)c1c(O)c3c(c(O)c1C2=O)C[C@@](O)(/C(C)=N/OCC(=O)NCCCC[C@H](NC(=O)[C@H](Cc1c[nH]c2ccccc12)NC(=O)[C@H](CC(=O)O)NC(=O)[C@H](Cc1cnc[nH]1)NC(=O)[C@H](CCCCNC(=O)CC(C)C)NC(=O)[C@H](Cc1c[nH]c2ccccc12)NC(=O)[C@H](Cc1cnc[nH]1)NC(=O)[C@@H]1CCC(=O)N1)C(=O)N1CCC[C@H]1C(=O)NCC(N)=O)C[C@@H]3O[C@H]1C[C@H](N)[C@H](O)[C@H](C)O1	metabolised at 8 h [16]: 50%
30%		Active	Dose-dependent effect	Dose-dependent effect	20.1 µM	1.5 µM	Stable	Active	CCCCCC(=O)NCCCC[C@H](NC(=O)[C@H](Cc1c[nH]c2ccccc12)NC(=O)[C@H](Cc1cnc[nH]1)NC(=O)[C@@H]1CCC(=O)N1)C(=O)N[C@@H](Cc1cnc[nH]1)C(=O)N[C@@H](CC(=O)O)C(=O)N[C@@H](Cc1c[nH]c2ccccc12)C(=O)N[C@@H](CCCCNC(=O)CO/N=C(\C)[C@]1(O)Cc2c(O)c3c(c(O)c2[C@@H](O[C@H]2C[C@H](N)[C@H](O)[C@H](C)O2)C1)C(=O)c1c(OC)cccc1C3=O)C(=O)N1CCC[C@H]1C(=O)NCC(N)=O	Drug degradation [2]: 90%
		Active	Dose-dependent effect	Dose-dependent effect	37.4 µM	6.8 µM	Stable	Active	CCCCCCCCCCCCCC(=O)NCCCC[C@H](NC(=O)[C@H](Cc1c[nH]c2ccccc12)NC(=O)[C@H](Cc1cnc[nH]1)NC(=O)[C@@H]1CCC(=O)N1)C(=O)N[C@@H](Cc1cnc[nH]1)C(=O)N[C@@H](CC(=O)O)C(=O)N[C@@H](Cc1c[nH]c2ccccc12)C(=O)N[C@@H](CCCCNC(=O)CO/N=C(\C)[C@]1(O)Cc2c(O)c3c(c(O)c2[C@@H](O[C@H]2C[C@H](N)[C@H](O)[C@H](C)O2)C1)C(=O)c1c(OC)cccc1C3=O)C(=O)N1CCC[C@H]1C(=O)NCC(N)=O	Drug uptake [17]: 41.3%; logP [18]: -0.596
